PMC5094435 (Saudi Pharmaceutical Journal : SPJ, 2015)
Values after ≈ are worked out from the molar mass of the structure shown. Values joined by “and” are separate entries in the source; they are usually repeats but may differ in a detail not shown here. Equal values may be shown once.

Legend:
[1] = system: tail immersion (hot water 55 °C); assay: Central analgesic activity, tail immersion method; format: in vivo, Swiss albino mice; conditions: mice, mean ± SEM; for Central analgesic activity [tail immersion (reaction time in min)] 1 h: 1 h after the dosing; for Central analgesic activity [tail immersion (reaction time in min)] 2 h: 2 h after the dosing
Method in brief: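 Used the same mice from the writhing test after a washout period. Each mouse was held in a restrainer and the protruding tail (up to 5 cm) was dipped in 55 °C water. Withdrawal time was recorded as reaction time at 1 h and 2 h post-dose. Data are mean ± SEM, analysed by ANOVA followed by Dunnett's t test.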

[2] = system: carrageenan induced edema; assay: Anti-inflammatory activity, carrageenan induced rat paw edema; format: in vivo, Wistar rats; conditions: inhibition of edema, rats
Method in brief: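 Used the Winter et al. paw oedema method in Wistar rats of either sex (160–200 g), housed six per cage and acclimatised 48 h. Percent inhibition of oedema was calculated at 1, 2, 3 and 4 h. Diclofenac served as the standard drug.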

[3] = system: Bacillus subtilis (MTCC 121); assay: Antibacterial activity; format: cell-based; conditions: MTCC121, read-out: MIC, B. subtilis
Method in brief: (§1)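 Screened by a standard method against S. aureus MTCC 96, B. subtilis MTCC 121, E. coli MTCC 1652 and P. aeruginosa MTCC 741. Ciprofloxacin was the reference antibiotic. Only compounds active at 100 μg/mL went on to MIC determination.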

[4] = system: acetic acid induced writhing; assay: Peripheral analgesic activity, acetic acid induced writhing method; format: in vivo, Swiss Albino mice; conditions: mice; for Peripheral analgesic activity (writhing test) No. of writhing: mean ± SEM; for Peripheral analgesic activity (writhing test) % Protection: vs control group
Method in brief: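 Writhing was induced with aqueous acetic acid in Swiss albino mice (20–30 g) of either sex, six per group. % Protection = (Wc − Wt)/Wc × 100, where Wc and Wt are the mean writhing counts of the control and test groups.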

[5] = system: Aspergillus niger; assay: Antifungal activity; format: cell-based; conditions: read-out: MIC, A. niger
Method in brief: (§2)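 Run by the poison food technique against Aspergillus niger and Aspergillus flavus. Fluconazole was the reference drug.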

[6] = system: Escherichia coli (MTCC 1652); assay: Antibacterial activity; format: cell-based; conditions: for MIC: Escherichia coli, MTCC1652, read-out: MIC, E. coli; for MIC, E. coli: E. coli (MTCC 1652)
Method in brief: as §1

[7] = system: Pseudomonas aeruginosa (MTCC 741); assay: Antibacterial activity; format: cell-based; conditions: for MIC: Pseudomonas aeruginosa, MTCC741, read-out: MIC, P. aeruginosa; for MIC, P. aeruginosa: P. aeruginosa (MTCC 741)
Method in brief: as §1

[8] = system: Aspergillus flavus; assay: Antifungal activity; format: cell-based; conditions: read-out: MIC, A. flavus
Method in brief: as §2

[9] = system: Staphylococcus aureus (MTCC 96); assay: Antibacterial activity; format: cell-based; conditions: MTCC96, read-out: MIC, S. aureus
Method in brief: as §1

[10] = system: mucosal damage; assay: Acute ulcerogenic activity; format: in vivo, Albino rats; conditions: rats, mean ± SEM
Method in brief: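 Conducted in Albino rats (160–200 g, housed six per cage, acclimatised 48 h) following Cioli et al. Gastric mucosal damage was scored at the end of the study. Ulcerogenic potential (severity index) came from comparing the mean score of each treated group with that of the control rats.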

| SMILES | Central analgesic activity [tail immersion (reaction time in min)] 1 h [1] | Central analgesic activity [tail immersion (reaction time in min)] 2 h [1] | % Inhibition ± SEM After 1 h [2] | % Inhibition ± SEM After 2 h [2] | % Inhibition ± SEM After 3 h [2] | MIC [3] [µg/mL] | Peripheral analgesic activity (writhing test) No. of writhing [4] | Peripheral analgesic activity (writhing test) % Protection [4] [%] | MIC [5] [µg/mL] | MIC [6] [µg/mL] | MIC [7] [µg/mL] | MIC [8] [µg/mL] | MIC [9] [µg/mL] | Ulcerogenic activity (severity index) [10] | % Inhibition ± SEM After 4 h [2] | MIC, E. coli [6] | MIC, P. aeruginosa [7] |
| --- | --- | --- | --- | --- | --- | --- | --- | --- | --- | --- | --- | --- | --- | --- | --- | --- | --- |
| O=C1OC(c2ccc3ccccc3c2)=CC1=Cc1cc2cc(Cl)ccc2nc1Cl [Compound 5b, 3-[(2,6-Dichloroquinolin-3-yl)methylene]-5-(naphthalene-2-yl)furan-2(3H)-one] | 3.2 ± 0.2^∗ min | 4.4 ± 0.5 min | 74 ± 0.18^∗∗ % | 67 ± 0.06^∗∗ % | 39 ± 0.29% | 12.5 (≈ 29.9 µM) | 26.2 ± 4.1 | 37.61 | 25 (≈ 59.8 µM) | 25 (≈ 59.8 µM) | 50 (≈ 120 µM) | 50 (≈ 120 µM) | 12.5 (≈ 29.9 µM) | 0.33 ± 0.35^∗ |  |  |  |
| O=C1OC(c2ccc3ccccc3c2)=CC1=Cc1cc2cc([N+](=O)[O-])ccc2nc1Cl [Compound 5d, 3-[(2-Chloro-6-nitroquinolin-3-yl)methylene]-5-(naphthalene-2-yl)furan-2(3H)-one] | 4.4 min and 4.4 ± 0.6^∗∗ min | 6.5 min and 6.5 ± 0.2 ^∗ min | 79 ± 0.12^∗∗ % | 61 ± 0.15^∗∗ % | 56 ± 0.25^∗ % | 25 (≈ 58.3 µM) | 6.0 ± 2.2^∗∗ |  | 25 (≈ 58.3 µM) | 12.5 (≈ 29.1 µM) | 25 (≈ 58.3 µM) | 25 (≈ 58.3 µM) | 12.5 (≈ 29.1 µM) |  |  |  |  |
| O=C1OC(c2ccc(-c3ccccc3)cc2)=CC1=Cc1cc2cc([N+](=O)[O-])ccc2nc1Cl [Compound 5h, 3-[(2-Chloro-6-nitroquinolin-3-yl)methylene]-5-(biphenyl-4-yl)furan-2(3H)-one] | 4.3 min and 4.3 ± 0.4^∗∗ min | 6.2 min and 6.2 ± 1.5^∗ min | 73 ± 0.08^∗∗ % | 58 ± 0.15^∗∗ % | 50 ± 0.13% | > 100 | 7.6 ± 2.3^∗∗ |  | 25 (≈ 55 µM) | 50 (≈ 110 µM) | > 100 | 25 (≈ 55 µM) | 25 (≈ 55 µM) | 0.40 ± 0.36 |  |  |  |
| O=C1NC(c2ccc3ccccc3c2)=CC1=Cc1cc2cc(Cl)ccc2nc1Cl [Compound 6b, 3-[(2,6-Dichloroquinolin-3-yl)methylene]-5-(naphthalene-2-yl)-1H-pyrrol-2(3H)-one] | 1.8 ± 0.2 min | 4.2 ± 0.6 min | 62 ± 0.09^∗ % | 66 ± 0.18^∗∗ % | 53 ± 0.17% | 6.25 (≈ 15 µM) | 13.8 ± 4.4^∗ | 67.14 | 12.5 (≈ 30 µM) | 50 (≈ 120 µM) | 50 (≈ 120 µM) | 12.5 (≈ 30 µM) | 6.25 (≈ 15 µM) | 0.43 ± 0.33 |  |  |  |
| O=C1C(=Cc2cc3ccccc3nc2Cl)C=C(c2ccc3ccccc3c2)N1Cc1ccccc1 [Compound 7a, 1-Benzyl-3-[(2-chloroquinolin-3-yl)methylene]-5-(naphthalene-2-yl)-1H-pyrrol-2(3H)-one] |  |  | 52 ± 0.13^∗ % | 62 ± 0.27^∗∗ % | 28 ± 0.34% | > 100 |  |  | 50 (≈ 106 µM) | 25 (≈ 52.9 µM) | > 100 | > 100 | 50 (≈ 106 µM) |  | 57 ± 0.13^∗∗ % |  |  |
| Cc1ccc2nc(Cl)c(C=C3C=C(c4ccc5ccccc5c4)N(Cc4ccccc4)C3=O)cc2c1 [Compound 7c, 1-Benzyl-3-[(2-chloro-6-methylquinolin-3-yl)methylene]-5-(naphthalene-2-yl)-1H-pyrrol-2(3H)-one] |  |  | 78 ± 0.12^∗∗ % | 71 ± 0.28^∗∗ % | 57 ± 0.25^∗ % | 50 (≈ 103 µM) |  |  | 50 (≈ 103 µM) | 50 (≈ 103 µM) | > 100 | 25 (≈ 51.3 µM) | 25 (≈ 51.3 µM) |  | 61 ± 0.21^∗∗ % |  |  |
| O=C1C(=Cc2cc3ccccc3nc2Cl)C=C(c2ccc(-c3ccccc3)cc2)N1Cc1ccccc1 [Compound 7e, 1-Benzyl-3-[(2-chloroquinolin-3-yl)methylene]-5-(biphenyl-4-yl)-1H-pyrrol-2(3H)-one] |  |  | 78 ± 0.12^∗∗ % | 51 ± 0.11^∗∗ % | 44 ± 0.08% | > 100 |  |  | 50 (≈ 100 µM) | > 100 | > 100 | > 100 | 50 (≈ 100 µM) |  | 41 ± 0.08% | did not show any inhibition | did not show any inhibition |
| Cc1ccc2nc(Cl)c(C=C3C=C(c4ccc(-c5ccccc5)cc4)N(Cc4ccccc4)C3=O)cc2c1 [Compound 7g, 1-Benzyl-3-[(2-chloro-6-methylquinolin-3-yl)methylene]-5-(biphenyl-4-yl)-1H-pyrrol-2(3H)-one] |  |  | 69 ± 0.03^∗∗ % | 54 ± 0.14^∗∗ % | 30 ± 0.20% | 50 (≈ 97.5 µM) |  |  | 25 (≈ 48.7 µM) | > 100 | > 100 | 50 (≈ 97.5 µM) | 25 (≈ 48.7 µM) |  | 40 ± 0.16% | did not show any inhibition | did not show any inhibition |
| O=C1C(=Cc2cc3cc([N+](=O)[O-])ccc3nc2Cl)C=C(c2ccc(-c3ccccc3)cc2)N1Cc1ccccc1 [Compound 7h, 1-Benzyl-3-[(2-chloro-6-nitroquinolin-3-yl)methylene]-5-(biphenyl-4-yl)-1H-pyrrol-2(3H)-one] | 5.5 min and 5.5 ± 0.3^∗∗ min | 6.4 min and 6.4 ± 0.3^∗ min | 36 ± 0.13% | 65 ± 0.24^∗∗ % | 58 ± 0.34^∗ % | > 100 | 10.4 ± 3.7^∗∗ |  | 50 (≈ 91.9 µM) | 50 (≈ 91.9 µM) | 50 (≈ 91.9 µM) | > 100 | 25 (≈ 46 µM) |  |  |  |  |
| O=C(O)Cc1ccccc1Nc1c(Cl)cccc1Cl [Diclofenac, diclofenac, reference compound] | 8.2 ± 0.2^∗∗ min | 8.8 ± 0.2^∗∗ min |  |  |  |  | 4.2 ± 1.0^∗∗ | 90 |  |  |  |  |  | 0.86 ± 0.28 | 92% |  |  |
